ChEMBL document CHEMBL1135477, “Antifungal agents. 10. New derivatives of 1-[(aryl)[4-aryl-1H-pyrrol-3-yl]methyl]-1H-imidazole, synthesis, anti-candida activity, and quantitative structure-analysis relationship studies” (J Med Chem, 2002)
In brackets after ≈: the same amount, converted by molar mass.

Experiments:
Assay type in all cases: functional
Candida [1] = assay: Tested In vitro for antifungal activity against Candida species. at pH 7.2
In short: (§1)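 Liquid serial-dilution MIC against 3 freshly isolated clinical Candida strains (two C. glabrata, one C. krusei) in Sabouraud broth at pH 7.2 or 5.8. Inoculum was 10³/mL after 18 h pre-culture at 37 °C, read at 24 h, 37 °C. Range was 0.25–256 μg/mL. Endpoint was no visible growth versus a DMSO/water blank.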

Candida albicans [2] = assay: In vitro antifungal activity against 40 strains of Candida albicans at pH 5.8; (range is from 1 to 16)
In short: (§2)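 Broth serial-dilution MIC against 40 clinical C. albicans isolates from hospitalized patients, grown in Sabouraud broth at pH 7.2 or 5.8. Cells were pre-grown 18 h at 37 °C, inoculated at 10³/mL, and read at 24 h, 37 °C. Doubling dilutions ran 0.25–256 μg/mL from a DMSO/water solution. MIC was the lowest concentration with no visible growth against a DMSO/water blank.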

Candida [3] = assay: Tested in vitro for antifungal activity against Candida species. at pH 5.8 ( range is from 8 to 16); in short: as §1
Candida [4] = assay: In vitro antifungal activity against 40 strains at pH 5.8,(percent of resistant species at 256 ug/mL)
In short: (§3)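 Broth serial-dilution test in Sabouraud broth at pH 7.2 or 5.8, against 40 fresh clinical C. albicans isolates from hospitalized patients. Inocula were 10³/mL, pre-grown 18 h at 37 °C in Sabouraud dextrose broth. Compound from a DMSO/water stock was twofold-diluted over 0.25–256 µg/mL. Visible growth was read at 24 h, 37 °C.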

Candida albicans [5] = assay: In vitro antifungal activity against 40 strains of Candida albicans at pH 7.2; in short: as §2
Candida [6] = assay: Tested In vitro for antifungal activity against Candida species. at pH 7.2; (percent of resistant species at 256 ug/mL)
In short: (§4)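 Broth serial-dilution test in Sabouraud broth at pH 7.2 or 5.8, against 3 fresh clinical non-albicans isolates (two C. glabrata, one C. krusei). Inocula were 10³/mL, pre-grown 18 h at 37 °C. Compound was twofold-diluted over 0.25–256 µg/mL and read at 24 h, 37 °C for visible growth.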

Candida [7] = assay: Tested In vitro for antifungal activity against Candida species. at pH 7.2; (range is from 4 to 32); in short: as §1
Candida albicans [8] = assay: In vitro antifungal activity against 40 strains of Candida albicans at pH 5.8; in short: as §2
Candida [9] = assay: Tested in vitro for antifungal activity against Candida species. at pH 5.8; in short: as §1
Candida albicans [10] = assay: In vitro antifungal activity against 40 strains of Candida albicans at pH 7.2; (percent of resistant species at 256 ug/mL); in short: as §3
Candida albicans [11] = assay: IIn vitro antifungal activity against 40 strains of Candida albicans at pH 5.8; (percent of resistant species at 256 ug/mL); in short: as §3
Candida albicans [12] = assay: In vitro antifungal activity against 40 strains of Candida albicans at pH 7.2; minimum inhibitory concentration (range is from 4 to 64); in short: as §2
[13] = biological target: Lanosterol 14-alpha demethylase (Candida albicans (strain SC5314 / ATCC MYA-2876) (Yeast), UniProt P10613); assay: Anticandida activity- (MIC90 compound) / (MIC90 bifonazole)
Candida albicans [14] = assay: In vitro antifungal activity against 40 strains of Candida albicans at pH 5.8; (percent of resistant species at 256 ug/mL); in short: as §3
Candida albicans [15] = assay: In vitro antifungal activity against 40 strains of Candida albicans at pH 7.2; minimum inhibitory concentration (range is from 1 to 32); in short: as §2
Candida [16] = assay: Tested In vitro for antifungal activity against Candida species. at pH 7.2; (range is from 4 to 16); in short: as §1
Candida albicans [17] = assay: In vitro antifungal activity against 40 strains of Candida albicans at pH 5.8; value ranges from 0.5 to 4); in short: as §2
Candida [18] = assay: Tested in vitro for antifungal activity against Candida species. at pH 5.8; range is from 1 to 64; in short: as §1
Candida [19] = assay: Tested in vitro for antifungal activity against Candida species. at pH 5.8 (percent of resistant species at 256 ug/mL); in short: as §4
Candida albicans [20] = assay: In vitro antifungal activity against 40 strains of Candida albicans at pH 5.8; (range is from 0.25 to 32); in short: as §2
Candida [21] = assay: Tested in vitro for antifungal activity against Candida species. at pH 5.8; (range is from 4 to 8); in short: as §1
Candida [22] = assay: Tested In vitro for antifungal activity against Candida species. at pH 7.2; (range is from 8 to 16); in short: as §1
Candida albicans [23] = assay: IIn vitro antifungal activity against 40 strains of Candida albicans at pH 7.2; minimum inhibitory concentration (range is from 0.5 to 16); in short: as §2
Candida albicans [24] = assay: In vitro antifungal activity against 40 strains of Candida albicans at pH 5.8; value ranges from 128 to >256; in short: as §2
Candida [25] = assay: Tested in vitro for antifungal activity against Candida species. at pH 7.2; (percent of resistant species at 256 ug/mL); in short: as §4
Candida [26] = assay: Tested in vitro for antifungal activity against Candida species. at pH 7.2
In short: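 Fresh clinical isolates (two C. glabrata, one C. krusei) were pre-grown 18 h at 37 °C in Sabouraud dextrose broth. Broth double-dilution was run in Sabouraud broth at pH 5.8 or 7.2 over 0.25–256 µg/mL from a DMSO/water stock, with 10³/mL inoculum.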

Candida [27] = assay: Tested in vitro for antifungal activity against Candida species. at pH 5.8; (percent of resistant species at 256 ug/mL); in short: as §4
Candida albicans [28] = assay: In vitro antifungal activity against 40 strains of Candida albicans at pH 7.2; minimum inhibitory concentration; value ranges from 128 to >256; in short: as §2
Candida albicans [29] = assay: Compound was tested for its anti-candida activity, expressed as ratio of minimum inhibitory concentration

Lanosterol 14-alpha demethylase, sequence (P10613 whole entry): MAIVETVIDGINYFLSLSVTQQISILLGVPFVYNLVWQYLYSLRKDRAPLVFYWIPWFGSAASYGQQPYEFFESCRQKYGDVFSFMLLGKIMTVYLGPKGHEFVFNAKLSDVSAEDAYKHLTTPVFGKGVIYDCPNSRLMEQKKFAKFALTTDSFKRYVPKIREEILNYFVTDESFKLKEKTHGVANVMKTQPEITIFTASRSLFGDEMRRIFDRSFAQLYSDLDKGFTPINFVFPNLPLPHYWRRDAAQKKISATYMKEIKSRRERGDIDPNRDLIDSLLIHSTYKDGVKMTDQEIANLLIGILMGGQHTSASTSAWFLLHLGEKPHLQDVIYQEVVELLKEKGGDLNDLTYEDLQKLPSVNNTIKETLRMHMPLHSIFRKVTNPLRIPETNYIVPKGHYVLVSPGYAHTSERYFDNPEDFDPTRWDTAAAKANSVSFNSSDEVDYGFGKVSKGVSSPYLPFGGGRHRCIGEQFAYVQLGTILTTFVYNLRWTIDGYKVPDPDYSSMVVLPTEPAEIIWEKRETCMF

SMILES	MIC (Candida [1])	MIC50 (Candida [1])	MIC90 (Candida [1])	MIC (Candida albicans [5])	MIC50 (Candida albicans [5])	MIC90 (Candida albicans [5])	Resistance (Candida [6])	MIC (Candida albicans [8])	MIC50 (Candida albicans [8])	MIC90 (Candida albicans [8])	MIC (Candida [9])	MIC50 (Candida [9])	MIC90 (Candida [9])	Resistance (Candida albicans [10])	Resistance (Candida albicans [11])	Ratio [13]	Resistance (Candida albicans [14])	Resistance (Candida [19])	further results
FC(F)(F)c1ccc(-c2c[nH]cc2[C@@H](c2ccc(Cl)cc2Cl)n2ccnc2)cc1	17.3 mg/L (≈ 39.7 µM)	16 mg/L (≈ 36.7 µM)	32 mg/L (≈ 73.4 µM)	7.63 mg/L (≈ 17.5 µM)	4 mg/L (≈ 9.17 µM)	8 mg/L (≈ 18.3 µM)	0%	4.8 mg/L (≈ 11 µM)	4 mg/L (≈ 9.17 µM)	8 mg/L (≈ 18.3 µM)	16 mg/L (≈ 36.7 µM)	16 mg/L (≈ 36.7 µM)	16 mg/L (≈ 36.7 µM)	0%	0%	–	–	–	Range (Candida albicans [2]): 16 µg/mL; Range (Candida [3]): 16 µg/mL; Resistance (Candida [4]): 0%; Range (Candida [7]): 32 µg/mL; Range (Candida albicans [12]): 64 µg/mL
Cn1cc(-c2ccc(Cl)cc2)c([C@H](c2ccc(Cl)cc2Cl)n2ccnc2)c1	6.1 mg/L (≈ 14.6 µM)	16 mg/L (≈ 38.4 µM)	32 mg/L (≈ 76.8 µM)	5.3 mg/L (≈ 12.7 µM)	2 mg/L (≈ 4.8 µM)	16 mg/L (≈ 38.4 µM)	0%	2.54 mg/L (≈ 6.09 µM)	0.5 mg/L (≈ 1.2 µM)	2 mg/L (≈ 4.8 µM)	4.5 mg/L (≈ 10.8 µM)	2 mg/L (≈ 4.8 µM)	64 mg/L (≈ 154 µM)	0%	–	3	0%	0%	Range (Candida albicans [15]): 32 µg/mL; Range (Candida [16]): 16 µg/mL; Range (Candida albicans [17]): 4 µg/mL; Range (Candida [18]): 64 µg/mL
CCn1cc(-c2ccc(Cl)cc2)c([C@H](c2ccc(Cl)cc2Cl)n2ccnc2)c1	13.3 mg/L (≈ 30.9 µM)	16 mg/L (≈ 37.1 µM)	16 mg/L (≈ 37.1 µM)	3.2 mg/L (≈ 7.43 µM)	1 mg/L (≈ 2.32 µM)	2 mg/L (≈ 4.64 µM)	0%	2.36 mg/L (≈ 5.48 µM)	1 mg/L (≈ 2.32 µM)	2 mg/L (≈ 4.64 µM)	5.33 mg/L (≈ 12.4 µM)	4 mg/L (≈ 9.29 µM)	8 mg/L (≈ 18.6 µM)	0%	0%	2.9	–	0%	Range (Candida albicans [20]): 32 µg/mL; Range (Candida [21]): 8 µg/mL; Range (Candida [22]): 16 µg/mL; Range (Candida albicans [23]): 16 µg/mL
Clc1ccc(-c2c[nH]cc2[C@@H](c2ccc(Cl)cc2Cl)n2cnnc2)cc1	–	–	–	165 mg/L (≈ 408 µM)	> 256 mg/L	> 256 mg/L	–	128 mg/L (≈ 317 µM)	> 256 mg/L	> 256 mg/L	–	> 256 mg/L	> 256 mg/L	77%	–	49	94%	–	Range (Candida albicans [24]): >256 µg/mL; Resistance (Candida [25]): 100%; MIC50 (Candida [26]): > 256 mg/L; MIC90 (Candida [26]): > 256 mg/L; Range (Candida [26]): >256 µg/mL; Resistance (Candida [27]): 100%; Range (Candida albicans [28]): >256 µg/mL; Range (Candida [9]): >256 µg/mL
c1ccc(-c2ccc([C@@H](c3ccccc3)n3ccnc3)cc2)cc1 [BIFONAZOLE]	–	–	–	–	–	–	–	–	–	–	–	–	–	–	–	–	–	–	MIC90 ratio (Candida albicans [29]): 1
